Here are results for nine compounds from ChEMBL document CHEMBL1759978, “Synthesis and biological evaluation of fatty acyl ester derivatives of 2',3'-didehydro-2',3'-dideoxythymidine” (Bioorg Med Chem Lett, 2011).

Calls of active or inactive are those of the source. The calls are words filed in the database; no cut-off is given here. Some results are limits rather than exact numbers.

The test system of data set [1] is CCRF-CEM. As to the kind of experiment: Cellular uptake in human CCRF-CEM cells at 10 uM after 1 hr by real time fluorescence microscopy. It is filed as ADME, cell-based. In outline: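 Live CCRF-CEM cells were incubated 1 h with 10 of the fluorescein-labelled conjugates, with DMSO and free 5(6)-carboxyfluorescein as controls, then imaged by fluorescence light microscopy.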

Data set [2] relates to CCRF-CEM. As to the kind of experiment: Cellular uptake in human CCRF-CEM cells at 10 uM after 1 to 8 hrs by flow cytometry. It counts as ADME, cell-based. Put shortly: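 CCRF-CEM T lymphoblastoid cells grown to 70% confluency, then exposed to 10 of the fluorescein-tagged conjugates for 1, 2, 4 and 8 h, with DMSO and free 5(6)-carboxyfluorescein as controls. Uptake was read by flow cytometry in the FITC channel as the mean fluorescence of 10,000 cells, in triplicate.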

For data set [3], the system named is Human immunodeficiency virus 1. Nature of the data set: Antiviral activity against Human immunodeficiency virus 1 infected in human CEM-SS cells assessed as inhibition of viral replication. It counts as functional, organism-based. The conditions noted are these: Human immunodeficiency virus 1, CEM-SS.
Data set [4] relates to Human immunodeficiency virus 1. As to the kind of experiment: Antiviral activity against Human immunodeficiency virus 1 3B by MAGI assay. It counts as functional, organism-based.
The test system of another data set is HeLa. Nature of the data set: Cytotoxicity against human HeLa P4/R5 cells by MTS assay. It counts as cell-based. The conditions noted are these: read-out: EC50 (the source's name). For orientation: Tetrazolium assays rely on reduction of a dye to a coloured formazan, in cell work by metabolically active cells.
Data set [5] relates to Human immunodeficiency virus 1. As to the kind of experiment: Antiviral activity against Human immunodeficiency virus 1 BAL by MAGI assay. It is filed as functional, organism-based.
In data set [6] the test system is Human immunodeficiency virus 1. As to the kind of experiment: Antiviral activity against Human immunodeficiency virus 1 3B infected in human SupT1 cells by cell-associated transmission assay. It is filed as functional, organism-based. The conditions noted are these: SUP-T1.
For data set [7], the species on record is Homo sapiens. As to the kind of experiment: Spermicidal activity against human sperm assessed as immobolizing sperm treated for 10 mins by microscopy relative to control. It counts as functional.
For data set [8], the species on record is Homo sapiens. As to the kind of experiment: Spermicidal activity against human sperm assessed as sperm tail response at 1 mg/ml for 10 mins by microscopy relative to control. It counts as functional.
The subject of data set [9] is CCRF-CEM. As to the kind of experiment: Cellular uptake in human CCRF-CEM cells at 10 uM after 1 to 8 hrs measured after 5 mins trypsin wash off by flow cytometry relative to control. It is filed as ADME, cell-based. Background: Flow cytometry measures light scatter and fluorescence of single cells or particles in a stream.

Regarding `O=C(O)c1ccc2c(c1)C1(OC2=O)c2ccc(O)cc2Oc2cc(O)ccc21`, the Drug uptake entry in the data set on CCRF-CEM [1] is listed as “Not Active”.

For `Cc1cn([C@H]2C=C[C@@H](COC(=O)CCNC(=O)c3ccc(-c4c5ccc(=O)cc-5oc5cc(O)ccc45)c(C(=O)O)c3)O2)c(=O)[nH]c1=O`, the Drug uptake result with CCRF-CEM [2] and with CCRF-CEM [1] was “Not Active” each time.

`CCSCCCCCCCCCCCC(=O)O`: the EC50 – broadly, the midpoint of the concentration-response curve – in data set [3] amounted to 9.4 µM.

Turning to `Cc1cn([C@H]2C=C[C@@H](COC(=O)CCCCCCCCCCCBr)O2)c(=O)[nH]c1=O`, the EC50 in [4] is 14.9 µM; in data set [5], 2.3 µM; in data set [6] it was more than 206 µM. In the data set on HeLa, the CC50 was more than 200 µM.

In the case of `Cc1cn([C@H]2C=C[C@@H](COC(=O)CCCCCCCCCCCN=[N+]=[N-])O2)c(=O)[nH]c1=O`, the half-maximal effective concentration (EC50) came out at 6.7 µM in data set [4], 3.1 µM in data set [5] and 22.4 µM in data set [6]. The result in the data set filed under Homo sapiens [7] and in the data set listed under Homo sapiens [8] was inactive. For the same compound, the CC50 in the data set on HeLa was more than 200 µM.

In the case of `CCSCCCCCCCCCCCC(=O)OC[C@@H]1C=C[C@H](n2cc(C)c(=O)[nH]c2=O)O1`, the values for the EC50 in data set [4], in data set [5] and in [6] were 14.4 µM, 5.8 µM and 46.5 µM, respectively. In addition, the result in the data set listed under Homo sapiens [7] and in the data set listed under Homo sapiens [8] was inactive. For the same compound, the CC50 in the data set with HeLa was more than 200 µM.

As for `Cc1cn([C@H]2C=C[C@@H](COC(=O)CCCCCCCCCCCNC(=O)c3ccc(-c4c5ccc(=O)cc-5oc5cc(O)ccc45)c(C(=O)O)c3)O2)c(=O)[nH]c1=O`, the Drug uptake result in the data set on CCRF-CEM [2], in the data set with CCRF-CEM [1] and with CCRF-CEM [9] was “Active” throughout.

As to `Cc1cn([C@H]2C=C[C@@H](CO)O2)c(=O)[nH]c1=O` [STAVUDINE], the results for the EC50 in data set [4], in data set [5] and in data set [6] were 26.8 µM, 28.1 µM and 136 µM, respectively.

With `CCCCCCCCCCCCCC(=O)OC[C@@H]1C=C[C@H](n2cc(C)c(=O)[nH]c2=O)O1`, the half-maximal effective concentration (EC50) is 78.3 µM in data set [4], 12.4 µM in [5] and more than 230 µM in [6]. The result in the data set filed under Homo sapiens [7] and in the data set filed under Homo sapiens [8] was inactive. Moreover, the CC50 in the data set with HeLa was more than 200 µM.
